Measured values from ChEMBL document CHEMBL5385953, “Antiviral Rotenoids and Isoflavones Isolated from Millettia oblata ssp. teitensis” (J Nat Prod, 2024).
Active and inactive are the calls of the source. No cut-off for these calls is given here.

Tests used:
HEp-2 [1] = assay: Cytostatic activity against human HEp-2 cells assessed as poor cell staining at 4.0 uM measured after 3 days by CellTiter 96 aqueous one solution assay; format: functional, cell-based; details: time 3.0 day
[2] = Selectivity index, ratio of CC50 for human HEp-2 cells to IC50 for Human respiratory syncytial virus infected in human HEp-2 cells; format: toxicity, cell-based; details: read-out: Ratio CC50/IC50
HEp-2 [3] = assay: Cytotoxicity against human HEp-2 cells measured after 3 days by CellTiter 96 aqueous one solution assay (Rvb >100 microM); format: functional; details: HEp-2, 72 h, time 3 day
HEp-2 [4] = assay: Cytostatic activity against human HEp-2 cells assessed as poor cell staining at 100 uM measured after 3 days by CellTiter 96 aqueous one solution assay; format: functional, cell-based; details: time 3.0 day
HEp-2 [5] = assay: Cytostatic activity against human HEp-2 cells assessed as poor cell staining at 20 uM measured after 3 days by CellTiter 96 aqueous one solution assay; format: functional, cell-based; details: time 3.0 day
In short: (§1)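 Compound-treated HEp-2 cells (grown in DMEM with 8% fetal calf serum and 292 μg/mL L-glutamine) were examined by microscopy alongside the tetrazolium viability assay. Cytostatic effects were scored as poor cell proliferation, altered cell shape or poor cell staining.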

HEp-2 [6] = assay: Cytostatic activity against human HEp-2 cells assessed as poor cell staining at 0.8 to 4.0 uM measured after 3 days by CellTiter 96 aqueous one solution assay; format: functional, cell-based; details: dose 0.8-4 µM, time 3.0 day; in short: as §1
HEp-2 [7] = assay: Cytostatic activity against human HEp-2 cells assessed as poor cell proliferation at 100 uM measured after 3 days by CellTiter 96 aqueous one solution assay; format: functional, cell-based; details: time 3.0 day; in short: as §1
HEp-2 [8] = assay: Cytostatic activity against human HEp-2 cells assessed as poor cell staining at 4.0 to 100 uM measured after 3 days by CellTiter 96 aqueous one solution assay; format: functional, cell-based; details: dose 4-100 µM, time 3.0 day

Row | SMILES | CC50 (HEp-2 [3]) [µM] | further results
1 | COc1cc2c(cc1OC)[C@@H]1C(=O)c3ccc4c(c3O[C@@H]1CO2)C=CC(C)(C)O4 [DEGUELIN] |  | Activity (HEp-2 [1]): Active; selectivity ratio [2]: 61.6
2 | CC(C)=CCOc1ccc(-c2coc3c4c(cc(O)c3c2=O)OC(C)(C)C=C4)cc1 | > 100 | Activity (HEp-2 [4]): Active
3 | COc1ccc2c(=O)c(-c3cc(OC)c4c(c3OC)OCO4)coc2c1 | > 100 | 
4 | COc1cc2c(cc1-c1coc3cc(O)ccc3c1=O)OCO2 [CUNEATIN] | > 100 | 
5 | COc1ccc2c(c1)O[C@@H]1COc3cc4c(cc3[C@@H]1C2=O)OCO4 | > 100 | 
6 | COc1c(O[C@@H]2O[C@H](CO[C@H]3O[C@H](C)[C@@H](O)[C@H](O)[C@@H]3O)[C@@H](O[C@@H]3O[C@H](CO[C@H]4O[C@H](C)[C@@H](O)[C@H](O)[C@@H]4O)[C@@H](O)[C@H](O)[C@H]3O)[C@H](O)[C@H]2O)cc2c(=O)c(-c3ccc4c(c3)OCO4)coc2c1OC | > 100 | 
7 | COc1ccc2c(c1)O[C@@H]1COc3cc(OC)c(OC)cc3[C@]1(O)C2=O |  | Activity (HEp-2 [5]): Active
8 | CC1(C)C=Cc2c(ccc3c(=O)c(-c4ccc5c(c4)OCO5)coc23)O1 | > 100 | 
9 | COc1ccc2c(c1)O[C@@H]1COc3c(cc(OC)c4c3OCO4)[C@@H]1C2=O | > 100 | 
10 | COc1cc2c(cc1OC)[C@]1(O)C(=O)c3ccc4c(c3O[C@@H]1CO2)C=CC(C)(C)O4 |  | Activity (HEp-2 [6]): Active
11 | NC(=O)c1ncn([C@@H]2O[C@H](CO)[C@@H](O)[C@H]2O)n1 [RIBAVIRIN] | > 100 | Activity (HEp-2 [7]): Active
12 | CC(C)=CCOc1ccc(-c2coc3c4c(ccc3c2=O)OC(C)(C)C=C4)cc1 | > 100 | Activity (HEp-2 [8]): Active; selectivity ratio [2]: > 47.6
13 | COc1cc2c(cc1-c1coc3c4c(c(OC)cc3c1=O)OC(C)(C)C=C4)OCO2 [ICHTHYNONE] | 91 | Activity (HEp-2 [5]): Active
14 | COc1ccc2c(=O)c(-c3cc4c(cc3OC)OCO4)coc2c1 |  | Activity (HEp-2 [5]): Active
15 | COc1cc2c(cc1OC)C(=O)[C@@]1(O)c3cc4c(cc3OC[C@H]1O2)OCO4 | > 100 | 
16 | COc1ccc2c(c1)O[C@@H]1COc3cc4c(cc3[C@]1(O)C2=O)OCO4 |  | Activity (HEp-2 [5]): Active
